Square brackets hold non-standard residues; d marks the D form. Peptide text beside a SMILES is read from it. * marks the point of attachment. Oic = O=C(O)[C@@H]1C[C@@H]2CCCC[C@@H]2N1; Phe(4-CN) = N#Cc1ccc(C[C@H](N)C(=O)O)cc1; Acryloyl = C=CC(=O)*
Tests used:
[1] = target: T1, Tyrosine-protein kinase BTK (Homo sapiens, UniProt Q06187); test: Binding affinity to BTK (unknown origin) by mass spectrometry analysis relative to control; set-up: concentration or dose not given beside the values
How it was run: (§1)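 Wild-type or C481S BTK incubated with compound for one hour. Samples diluted to 0.1 mg/ml protein in 5% acetonitrile/0.1% formic acid, then reversed-phase C4 LC (80 °C, acetonitrile/0.1% FA gradient, UV 214 and 280 nm) coupled to positive-mode ESI-MS for intact mass. Adduct read as the mass shift versus BTK alone.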

[2] = tested on: Tyrosine-protein kinase BTK (Homo sapiens), Q06187 [C481S]; test: Binding affinity to recombinant human BTK C481S mutant (389 to 659 residues) expressed in insect cells assessed as change in melting temperature at 50 uM incubated for 120 mins by thermal shift assay
How it was run: (§2)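 BTK (389-659), wild-type or C481S, at 5 μM with 50 μM compound for 120 min at room temperature in 20 mM HEPES pH 8.0, 0.5 mM TCEP, 150 mM NaCl, 0.01% Tween20, 0.5% DMSO. nanoDSF with a 20–95 °C ramp at 2.5 °C/min, tryptophan 350/330 nm ratio. Tm taken from the first-derivative maximum, three technical replicates. ΔTm is Tm with compound minus apo Tm.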

[3] = tested on: Tyrosine-protein kinase BTK (Homo sapiens), Q06187 [C481S]; test: Binding affinity to BTK C481S mutant (unknown origin) by mass spectrometry analysis relative to control; set-up: concentration or dose not given beside the values; how it was run: as §1
[4] = target: T1, Tyrosine-protein kinase BTK; test: Inhibition of recombinant human N-terminal His-tagged BTK expressed in baculovirus infected in Sf9 cells incubated for 1 hr by TR-FRET assay
How it was run: (§3)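 Proteros reporter displacement assay. BTK is preincubated with a Cy5-labelled ATP-competitive probe, then unlabelled competitor is added and signal recorded over 1 h, in technical triplicates. Data normalized to high and low controls at each time point. IC50 is apparent after 1 h. kobs comes from a mono-exponential decay fit excluding the first point, and is refit as kobs = kinact·[I]/(KI+[I]) to give kinact, KI and kinact/KI.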

[5] = target: T1, Tyrosine-protein kinase BTK; test: Inhibition of recombinant human N-terminal His-tagged BTK expressed in baculovirus infected in Sf9 cells assessed as inactivation constant incubated for 1 hr by TR-FRET assay; how it was run: as §3
[6] = target: Tyrosine-protein kinase BTK (Homo sapiens, UniProt Q06187, C481S); test: Inhibition of recombinant human N-terminal His-tagged BTK C481S mutant expressed in baculovirus infected in Sf9 cells incubated for 1 hr by TR-FRET assay
How it was run: (§4)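 Proteros reporter displacement assay: enzyme pre-incubated with Cy5-labelled ATP-competitive kinase inhibitor probe, then unlabeled competitor added. Signal recorded for 1 hour and normalized at each time-point to high (enzyme + probe, no competitor) and low (enzyme, no probe, with competitor) controls. Technical triplicates.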

[7] = target: T1, Tyrosine-protein kinase BTK; test: Inhibition of recombinant human N-terminal His-tagged BTK expressed in baculovirus infected in Sf9 cells assessed as inhibitory constant incubated for 1 hr by TR-FRET assay; how it was run: as §3
[8] = target: T1, Tyrosine-protein kinase BTK; test: Inhibition of recombinant human N-terminal His-tagged BTK expressed in baculovirus infected in Sf9 cells assessed as ratio of inactivation constant to inhibitory constant incubated for 1 hr by TR-FRET assay; how it was run: as §3
[9] = target: T1, Tyrosine-protein kinase BTK; test: Binding affinity to recombinant human BTK (389 to 659 residues) expressed in insect cells assessed as change in melting temperature at 50 uM incubated for 120 mins by thermal shift assay; how it was run: as §2
[10] = target: T1, Tyrosine-protein kinase BTK; test: Inhibition of recombinant wild type human N-terminal His-tagged BTK expressed in baculovirus infected in Sf9 cells assessed as residence time incubated for 1 hr by TR-FRET assay; how it was run: as §4
[11] = tested on: Tyrosine-protein kinase BTK (Homo sapiens), Q06187 [C481S]; test: Inhibition of recombinant human N-terminal His-tagged BTK C481S mutant expressed in baculovirus infected in Sf9 cells assessed as residence time incubated for 1 hr by TR-FRET assay; how it was run: as §4

Sequence of Tyrosine-protein kinase BTK (Homo sapiens), Q06187 [C481S] (Q06187 whole entry C481S, the tested form may be a part): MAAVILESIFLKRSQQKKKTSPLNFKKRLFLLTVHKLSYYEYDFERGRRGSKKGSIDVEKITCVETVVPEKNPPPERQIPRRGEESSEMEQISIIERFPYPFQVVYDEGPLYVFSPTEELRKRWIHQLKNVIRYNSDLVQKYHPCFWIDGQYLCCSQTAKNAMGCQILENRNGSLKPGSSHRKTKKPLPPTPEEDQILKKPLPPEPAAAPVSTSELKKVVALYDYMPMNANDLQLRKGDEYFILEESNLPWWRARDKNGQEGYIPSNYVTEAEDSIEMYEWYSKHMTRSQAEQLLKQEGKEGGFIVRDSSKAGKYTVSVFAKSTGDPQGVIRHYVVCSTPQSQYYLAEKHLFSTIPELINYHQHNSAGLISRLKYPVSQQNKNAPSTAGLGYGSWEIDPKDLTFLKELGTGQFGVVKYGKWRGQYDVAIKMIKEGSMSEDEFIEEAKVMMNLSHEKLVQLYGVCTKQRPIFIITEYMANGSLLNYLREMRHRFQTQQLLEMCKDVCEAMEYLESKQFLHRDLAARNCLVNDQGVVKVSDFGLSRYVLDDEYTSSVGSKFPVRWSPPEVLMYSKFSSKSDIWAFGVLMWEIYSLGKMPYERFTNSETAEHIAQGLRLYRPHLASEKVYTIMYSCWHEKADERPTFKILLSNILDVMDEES
Sequence of Tyrosine-protein kinase BTK (Homo sapiens, UniProt Q06187, C481S) (Q06187 2-659 C481S limits assumed): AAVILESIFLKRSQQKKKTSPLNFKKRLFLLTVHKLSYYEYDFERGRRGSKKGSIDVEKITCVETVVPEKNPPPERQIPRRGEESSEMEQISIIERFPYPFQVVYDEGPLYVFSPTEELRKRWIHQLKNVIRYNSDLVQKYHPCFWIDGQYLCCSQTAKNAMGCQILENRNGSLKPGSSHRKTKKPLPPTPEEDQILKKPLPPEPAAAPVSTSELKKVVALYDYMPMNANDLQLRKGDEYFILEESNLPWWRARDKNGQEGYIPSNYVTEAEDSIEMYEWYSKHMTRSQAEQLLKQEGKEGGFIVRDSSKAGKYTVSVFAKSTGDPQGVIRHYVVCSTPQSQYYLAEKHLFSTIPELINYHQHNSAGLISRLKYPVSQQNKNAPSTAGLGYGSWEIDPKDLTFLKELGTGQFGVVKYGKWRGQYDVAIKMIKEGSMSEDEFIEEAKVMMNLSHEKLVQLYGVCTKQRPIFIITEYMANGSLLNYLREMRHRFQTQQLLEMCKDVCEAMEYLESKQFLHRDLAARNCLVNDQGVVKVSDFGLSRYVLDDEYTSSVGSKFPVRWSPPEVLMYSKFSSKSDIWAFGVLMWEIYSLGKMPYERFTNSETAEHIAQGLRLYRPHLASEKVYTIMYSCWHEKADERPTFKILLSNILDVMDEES
T1 sequence (Q06187 whole entry): as the sequence (Q06187 whole entry C481S, the tested form may be a part) above, with S481C counted along it

| SMILES | Activity [1] [%] | ΔTm [2] [°C] | Activity [3] [%] | IC50 [4] [nM] | Kinact [5] | IC50 [6] [nM] | Ki [7] [nM] | Ratio [8] [s⁻¹ M⁻¹] | ΔTm [9] [°C] | TIME [10] [h] | TIME [11] [h] |
| --- | --- | --- | --- | --- | --- | --- | --- | --- | --- | --- | --- |
| CNC(=O)[C@@H](Cc1ccc(C#N)cc1)NC(=O)[C@@H](NC(=O)[C@]1(C)CO1)[C@@H](C)OC(C)(C)C | 92.3 | 0.23 | 0 | 58.1 | 8.22 10^-3/s | > 59200 | 1250 | 6580 | 4.51 |  |  |
| CNC(=O)[C@H]1Cc2c([nH]c3ccccc23)CN1C(=O)c1occc1CNc1ccc2nccnc2c1 | 0 | 13.4 | 0 | 3.78 |  | 3.04 |  |  | 13.2 | 0.15 | 0.367 |
| C=CC(=O)N1[C@H](C(=O)N[C@@H](Cc2ccc(C#N)cc2)C(=O)NC)C[C@@H]2CCCC[C@@H]21 (Acryloyl-[Oic]-[Phe(4-CN)]-NHMe) | 94.4 |  | 0 | 36400 |  | > 59200 |  |  |  |  |  |
| C=CC(=O)N1CCC[C@H](CC(=O)N2Cc3[nH]c4ccccc4c3C[C@@H]2C(=O)NC)C1 | 97.9 | 0.1 | 0 | 4760 |  | > 59200 |  | 59.2 | 6.55 |  |  |
| CNC(=O)[C@H]1Cc2c([nH]c3ccccc23)CN1C(=O)[C@@H](Cc1ccccc1)NC(=O)c1c[nH]c(C(N)=O)c1 |  |  |  | 22.7 |  | 56.2 |  |  |  | 0.567 | 0.233 |
| CNC(=O)[C@H]1Cc2c([nH]c3ccccc23)CN1C(=O)C[C@@H](Cc1cccc(F)c1)NC(=O)C1CO1 (stereo partly specified) |  |  |  | 232 | 1.54 10^-2/s | > 59200 | 9270 | 1660 |  |  |  |
| CNC(=O)[C@@H](Cc1ccc(C#N)cc1)NC(=O)[C@@H](NC(=O)[C@@H]1CO1)c1ccccc1 | 95.2 | -0.15 | 0 | 84.2 | 9.41 10^-3/s | > 59200 | 1930 | 4880 | 6.36 |  |  |

— ChEMBL document CHEMBL4811293, “Novel irreversible covalent BTK inhibitors discovered using DNA-encoded chemistry” (Bioorg Med Chem, 2021)
